Measurements as given in ChEMBL document CHEMBL1150667, “New cytotoxic constituents from the Formosan soft corals Clavularia viridis and Clavularia violacea” (2002).
≈ marks a conversion by molar mass, not a printed value.

How the values were obtained:
Assay type in all cases: functional
A549 = test: Cytotoxicity against human A549 cells; conditions: for EC50: Homo sapiens, A549, read-out: ED50 (the source's name)
How it was run: (§1)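 Human lung adenocarcinoma (A549) and colon adenocarcinoma (HT-29) lines obtained from ATCC. Cytotoxicity assayed in cell culture following a previously published standard procedure.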

HT-29 = test: Cytotoxicity against human HT-29 cells; conditions: read-out: ED50 (the source's name); how it was run: as §1
P388 = test: Cytotoxicity against mouse P388 cells; conditions: for EC50: Mus musculus, P388, read-out: ED50 (the source's name)
How it was run: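 Mouse lymphocytic leukemia P-388 cells obtained from an academic laboratory (University of Illinois at Chicago). Cytotoxicity assayed in cell culture following a previously published standard procedure.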

| Structure (SMILES) | EC50 (A549) [µg/mL] | EC50 (HT-29) [µg/mL] | EC50 (P388) [µg/mL] | ED50 (A549) [×10⁻⁴ ug/ml] | ED50 (P388) [×10⁻⁴ ug/ml] |
| --- | --- | --- | --- | --- | --- |
| C=C1C(=O)O[C@H]2/C=C(\C)C[C@H](OC(C)=O)/C=C(\C)C[C@H](OC(C)=O)/C=C(\C)CC[C@H]12 [CLAVIOLIDE] | 4.91 (≈ 11.8 µM) | 0.84 (≈ 2.02 µM) | 0.38 (≈ 0.912 µM) |  |  |
| CCCCC/C=C\C[C@]1(OC(C)=O)C=CC(=O)/C1=C/C=C/CCCC(=O)OC [CLAVIRIDENONE E] | 0.41 (≈ 1.06 µM) | 1.02 (≈ 2.63 µM) | 0.11 (≈ 0.283 µM) |  |  |
| CC(C)[C@@H](C)CC[C@@H](C)[C@H]1CC[C@H]2[C@@H]3C[C@@H](O)C4=CC=CC(=O)[C@]4(C)[C@H]3[C@H](O)C[C@]12C [STOLONIFERONE E] |  | 0.0091 (≈ 0.0212 µM) |  | 3.2 | 1.2 |
| CC(C)[C@@H](C)CC[C@@H](C)[C@H]1CC[C@H]2[C@@H]3C[C@@H](O)[C@@]4(O)C=C[C@@H](O)C(=O)[C@]4(C)[C@H]3[C@H](O)C[C@]12C [STOLONIFERONE F] | 3.69 (≈ 7.98 µM) | 6.46 (≈ 14 µM) | 2.36 (≈ 5.1 µM) |  |  |
| C=C(CC[C@@H](C)[C@H]1CC[C@H]2[C@@H]3C[C@@H](O)[C@@]4(O)C=C[C@@H](O)C(=O)[C@]4(C)[C@H]3[C@H](O)C[C@]12C)C(C)C [STOLONIFERONE G] | 3.58 (≈ 7.77 µM) | 5.86 (≈ 12.7 µM) | 2.12 (≈ 4.6 µM) |  |  |
